NF-kB expr up: activators of NF-kB expression in neurons, primary screen, cell-based, HTS; fold change at 12.5 µM; AID 1239, 2008; human neuronal cells, NF-kB reporter expression; hits give high values; 190,000 tested, 1.6% active; in the data active = fold change above about 3.3
STAT1 activator: STAT1 signaling activators, primary screen, cell-based, HTS, luciferase reporter | NIH 3T3 STAT1-luciferase reporter, IFN-gamma, luminescence; 100% = IFN-gamma alone, no compound | activation (% of control), % at 5.5 µM | 200,000 tested, 2.6% active | AID 932, 2007;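 active = activation above the screen-wide mean activation plus 3 SD, cut at about 130% in these data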
STAT3 inh-1: IL-6 driven STAT3 reporter inhibitors, primary screen, U3A cells, luciferase, luminescence, MLSCN library; 190,000 tested, 0.89% active; AID 862, 2007; IL-6 STAT3-luciferase reporter; host cell line lacks STAT1; inhibition, % at 5.5 µM;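 active = inhibition above the mean inhibition across all screened compounds plus 3 SD, cut at about 44% in these data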
STAT1 inh: STAT1 signaling inhibitors, primary screen, cell-based, HTS, luciferase reporter | 200,000 tested, 0.35% active | NIH 3T3 STAT1-luciferase reporter, IFN-gamma, luminescence | inhibition, % at 5.5 µM;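 active = inhibition above a set limit, the mean inhibition across all tested compounds plus 3 SD, cut at about 34% in these data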
APP 5'UTR act: activators of APP 5'UTR luciferase reporter, primary screen, SH-SY5Y cells. AID 1276, 2008. activation, % at 2 µM. 190,000 tested, 1% active. SH-SY5Y APP 5'UTR luciferase reporter, luminescence; zero percent = DMSO vehicle wells;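 active = activation above a set limit, based on mean plus 3 SD of controls, cut at about 140% in these data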
STAT3 act: IL-6 driven STAT3 reporter potentiators, primary screen, U3A cells, luciferase, luminescence, MLSCN library; activation (% of control), % at 5.6 µM; AID 871, 2007; 190,000 tested, 0.91% active; IL-6 STAT3-luciferase reporter; 100% = signal with IL-6 EC80 alone;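 active = activation above the screen-wide mean of compound activation plus 3 SD, cut at about 130% in these data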
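Material: STAT1-lacking human U3A cells, STAT3 luciferase reporter | Benchmarks: IL-6-only wells as 100% reference | Probe or stimulus: IL-6 (33 ng/mL) | Timing: Compound 1 h, then IL-6 6 h at 37 °C | Detection: Luminescence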
STAT3 inh-2: STAT3 reporter inhibitors, retest of hits, confirmation, U3A cells, luciferase, luminescence | shares compounds with STAT3 inh-1 | IL-6 STAT3 luciferase reporter; cell line lacks STAT1 | inhibition, % at 5.7 µM | 1,200 tested, 45% active | AID 1265, 2008;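 active = inhibition above the hit cutoff computed for the primary STAT3 screen, cut at about 44% in these data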
NFkB inh STAT3ct: NF-kB reporter inhibitors in human cells, confirmation, counter-screen for STAT3 inhibitor project, cell-based, HEK293T, luciferase, TNF-alpha stimulus. AID 1308, 2008. shares compounds with STAT3 inh-1. TNF-alpha induced. 1,200 tested, 36% active. inhibition, % at 5.7 µM;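 active = inhibition above the mean of solvent-only control wells plus 3 SD, cutoff set per campaign, cut at about 13% in these data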
STAT1 inh STAT3c: STAT1 reporter inhibitors, IFN-gamma induced, confirmation, counter-screen for STAT3 inhibitor project, cell-based, NIH 3T3, luciferase luminescence; shares compounds with STAT3 inh-1; NIH 3T3 STAT1-luciferase reporter; AID 1317, 2008; 1,200 tested, 27% active; inhibition, % at 5.7 µM;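 active = inhibition above the mean plus 3 SD of solvent-only control wells, limit set per screening run, cut at about 16% in these data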
Numbers stand for hits; . = inactive; / = no result shown. Only some compounds are listed: those with a hit (about 4.9% of all), similar ones and a draw of the others.

SMILES | NF-kB expr up | STAT1 activator | STAT3 inh-1 | STAT1 inh | APP 5'UTR act | STAT3 act | STAT3 inh-2 | NFkB inh STAT3ct | STAT1 inh STAT3c
O=C1C2C3c4ccccc4C(c4ccccc43)[C@@H]2c2nc3ccccc3n21 (stereo partly drawn) | . | . | 48.0 | . | . | . | 57.1 | . | .
Clc1ccc(-c2nc(Cc3ccccc3)no2)cc1 | . | . | . | . | . | . | / | / | /
COc1cccc(C2CC(=O)C3=C(C2)Nc2ccccc2N(C(=O)CCC(=O)O)C3c2ccc(F)cc2)c1 (stereo not drawn) | / | / | / | / | . | / | / | / | /
CCOc1ccc(N/C=C/C(=O)c2ccc(OC)cc2)c([N+](=O)[O-])c1 | . | . | . | . | . | . | / | / | /
CC[n+]1c(/C=C2\Sc3ccccc3N2C)ccc2cccc(C)c21 | . | . | 84 | . | . | . | 80 | 31 | .
O=C(CCN=C1NS(=O)(=O)c2ccccc21)N1CCc2ccccc2C1 | . | . | . | . | . | . | / | / | /
Cc1cccc(NC(=O)Nc2cccc(F)c2)n1 | . | . | . | . | . | . | / | / | /
COc1ccc(CNC(=O)Cn2cc(C(F)(F)F)ccc2=O)cc1 | . | . | . | . | . | . | / | / | /
O=C(Nc1ccc(S(=O)(=O)N2CCN(Cc3ccccc3)CC2)cc1)c1cnccn1 | . | . | 82 | . | . | . | 75 | 25 | 23
COc1ccc(O)c(C(=O)CC(=O)c2ccc(F)cc2)c1 | . | . | 77 | . | 149 | . | . | . | .
CC1CCN(S(=O)(=O)c2ccc(Oc3ccc([N+](=O)[O-])cc3)cc2)CC1 | . | . | 47.2 | . | . | . | . | . | .
CN(CCCNC(=O)CSc1cc(=O)n(C)c2ccc(Cl)cc12)Cc1ccccc1 | . | . | . | . | . | . | / | / | /
CC(=O)c1cn(CC(=O)Nc2ccc(C)c(C)c2)c2ccccc12 | . | . | 67 | . | . | . | 53 | 19 | 18
CCN(CC)c1ccc2cc(-c3nc4ccccc4[nH]3)c(=O)oc2c1 | . | . | 99 | . | 185 | . | 76 | 50 | 17
CC(OC(=O)Cc1c(F)cccc1Cl)C(=O)NCCC1=CCCCC1 (stereo not drawn) | . | . | . | . | . | . | / | / | /
O=C(Nc1ncc2c(n1)-c1ccccc1CC2)C1CC1 | . | . | 45.0 | . | . | . | . | . | .
Cc1sc2ncnc(N3CCN(CCOc4ccc(Cl)cc4)CC3)c2c1C | . | . | 76 | . | . | . | 77 | 25 | 20
Cc1cccc(C)c1OCCNC(=O)OCc1ccccc1 | . | . | . | . | . | . | / | / | /
O=C(CN(C(=O)c1csnn1)c1cccc2c1CCCC2)NC1CCCC1 | . | . | . | . | . | . | / | / | /
COc1cccc2[nH]c3c(N4CCN(Cc5ccc6c(c5)OCO6)CC4)ncnc3c12 | . | . | . | . | . | . | / | / | /
c1ccc(C(Cc2nc(-c3ccncc3)no2)c2ccccc2)cc1 | . | . | 65 | . | . | . | 52 | . | .
CCOc1ccc2nc(NC(=O)c3ccoc3C)sc2c1 | 3.5 | . | 79 | . | 168 | . | 47 | 14 | .
CCOc1ncccc1C(=O)Nc1cccc(-c2nnc3n2CCCCC3)c1 | . | . | . | . | . | . | / | / | /
CCCCOc1ccc(CNC(=S)N/N=C/c2ccc(OC)c(OC)c2)cc1 | . | . | . | . | . | . | / | / | /
CC(=O)c1cn(CC(=O)Nc2ccccc2C)c2ccccc12 | . | . | 44 | . | . | . | 44 | . | .
